In ChEMBL document CHEMBL1137311, “Peptide inhibitors of West Nile NS3 protease: SAR study of tetrapeptide aldehyde inhibitors” (J Med Chem, 2006):
Non-standard residues stand in square brackets, D forms with d. Residues, ends and D or L forms follow the SMILES beside them. *: point of attachment. NMeR = CN[C@@H](CCCNC(=N)N)C(=O)O; NMeK = CN[C@@H](CCCCN)C(=O)O; NMeNle = CCCC[C@H](NC)C(=O)O; Phg = N[C@H](C(=O)O)c1ccccc1; dNle = CCCC[C@@H](N)C(=O)O; Nle = CCCC[C@H](N)C(=O)O; Bz = O=C(c1ccccc1)*

assay: Inhibition of West Nile virus NS3 protease
In short: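 Enzyme: WNV CF40-gly-NS3pro187 conjugate at 50 nM, preincubated with a range of inhibitor concentrations for 30 min at 37 °C. Buffer: 50 mM Tris pH 8.5 with 1 mM CHAPS. Reaction started with 20 µM Bz-nKRR-AMC. Fluorescence (ex 385/em 465 nm) followed continuously. IC50 from nonlinear fit of initial velocities, each point in duplicate within a single experiment.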

First: C[C@H](NC(=O)c1ccccc1)C(=O)N[C@@H](CCCCN)C(=O)N[C@@H](CCCNC(=N)N)C(=O)N[C@H](C=O)CCCNC(=N)N (Bz-AKRR-aldehyde)
Second: CCCC[C@H](NC(=O)c1ccccc1)C(=O)N[C@@H](C)C(=O)N[C@@H](CCCNC(=N)N)C(=O)N[C@H](C=O)CCCNC(=N)N (Bz-[Nle]ARR-aldehyde)
The IC50 of the first is 5.4-fold lower: 0.7 µM for the first, 3.8 µM for the second. The first is the more potent here.

Compared with NCCCC[C@H](NC(=O)[C@H](Cc1ccccc1)NC(=O)c1ccccc1)C(=O)N[C@@H](CCCN=C(N)N)C(=O)N[C@H](C=O)CCCN=C(N)N (Bz-FKRR-aldehyde), CCCC[C@H](NC(=O)c1ccccc1)C(=O)N[C@@H](CCCCN)C(=O)N[C@@H](CCCN=C(N)N)C(=O)N[C@@H](C=O)CCCN=C(N)N (Bz-[Nle]KR[dR]-aldehyde) is 12-fold higher in IC50: 1.2 µM for the first, 14 µM for the second.

Going from CCCC[C@@H](C(=O)N[C@@H](CCCCN)C(=O)N[C@@H](CCCN=C(N)N)C(=O)N[C@H](C=O)CCCN=C(N)N)N(C)C(=O)c1ccccc1 (Bz-[NMeNle]KRR-aldehyde) to CCCC[C@H](NC(=O)c1ccccc1)C(=O)N[C@@H](CCCCN)C(=O)N(C)[C@@H](CCCN=C(N)N)C(=O)N[C@H](C=O)CCCN=C(N)N (Bz-[Nle]K[NMeR]R-aldehyde), the IC50 rises from 9.3 µM to 57.8 µM (6.2-fold). The first is the more potent here.

Compared with CCCC[C@H](NC(=O)c1ccccc1)C(=O)N[C@@H](Cc1ccccc1)C(=O)N[C@@H](CCCNC(=N)N)C(=O)N[C@H](C=O)CCCNC(=N)N (Bz-[Nle]FRR-aldehyde), CCCC[C@H](NC(=O)c1ccccc1)C(=O)N[C@@H](CCCCN)C(=O)N[C@@H](Cc1ccccc1)C(=O)N[C@H](C=O)CCCNC(=N)N (Bz-[Nle]KFR-aldehyde) is 26-fold higher in IC50: 4.2 µM for the first, 108 µM for the second.

Going from CCCC[C@H](NC(=O)c1ccccc1)C(=O)N[C@@H](CCCCN)C(=O)N[C@@H](C)C(=O)N[C@H](C=O)CCCN=C(N)N (Bz-[Nle]KAR-aldehyde) to CCCC[C@H](NC(=O)c1ccccc1)C(=O)N[C@@H](CCCCN)C(=O)N[C@@H](CCCN=C(N)N)C(=O)N[C@@H](C)C=O (Bz-[Nle]KRA-aldehyde), the IC50 falls from 262 µM to 4.6 µM (57-fold).

Compared with CCCC[C@H](NC(=O)c1ccccc1)C(=O)N[C@@H](CCCCN)C(=O)N[C@@H](CCCCN)C(=O)N[C@H](C=O)CCCNC(=N)N (Bz-[Nle]KKR-aldehyde), CCCC[C@H](NC(=O)c1ccccc1)C(=O)N[C@@H](CCCCN)C(=O)N[C@@H](CCCNC(=N)N)C(=O)N[C@H](C=O)CCCCN (Bz-[Nle]KRK-aldehyde) is 30-fold higher in IC50: 1.9 µM for the first, 57.7 µM for the second.

CCCC[C@H](NC(=O)c1ccccc1)C(=O)N[C@@H](CCCCN)C(=O)N[C@@H](CCCNC(=N)N)C(=O)N[C@H](C=O)Cc1ccccc1 (Bz-[Nle]KRF-aldehyde) and CCCC[C@H](NC(=O)c1ccccc1)C(=O)N[C@@H](CCCCN)C(=O)N[C@@H](CCCNC(=N)N)C(=O)N[C@H](C=O)c1ccccc1 (Bz-[Nle]KR[Phg]-aldehyde) are within 1.5-fold of each other in IC50: 110 µM for the first, 90.9 µM for the second.

Compared with CCCC[C@H](NC(=O)c1ccccc1)C(=O)N[C@@H](CCCCN)C(=O)N[C@@H](CCCNC(=N)N)C(=O)N[C@H](C=O)Cc1cnc[nH]1 (Bz-[Nle]KRH-aldehyde), CCCC[C@H](NC(=O)c1ccccc1)C(=O)N[C@@H](CCCCN)C(=O)N[C@@H](CCCNC(=N)N)C(=O)N[C@H](C=O)CCCNC(=N)N (Bz-[Nle]KRR-aldehyde) is 11-fold lower in IC50: 43.1 µM for the first, 4.1 µM for the second.

First: CCCC[C@H](NC(=O)c1ccccc1)C(=O)N[C@@H](CCCCN)C(=O)N[C@@H](CCCN=C(N)N)C(=O)N[C@H](C=O)Cc1c[nH]c2ccccc12 (Bz-[Nle]KRW-aldehyde)
Second: CCCC[C@H](NC(=O)c1ccccc1)C(=O)N[C@@H](CCCCN)C(=O)N[C@H](CCCN=C(N)N)C(=O)N[C@H](C=O)CCCN=C(N)N (Bz-[Nle]K[dR]R-aldehyde)
The IC50 of the first is 13-fold lower: 10 µM for the first, 129 µM for the second. The first is the more potent here.

Going from CCCC[C@H](NC(=O)c1ccccc1)C(=O)N1CCC[C@H]1C(=O)N[C@@H](CCCN=C(N)N)C(=O)N[C@H](C=O)CCCN=C(N)N (Bz-[Nle]PRR-aldehyde) to CCCC[C@H](NC(=O)c1ccccc1)C(=O)N[C@H](CCCCN)C(=O)N[C@@H](CCCN=C(N)N)C(=O)N[C@H](C=O)CCCN=C(N)N (Bz-[Nle][dK]RR-aldehyde), the IC50 rises from 14.3 µM to 23.8 µM (1.7-fold). The first is the more potent here.

Compared with CCCC[C@H](NC(=O)c1ccccc1)C(=O)N(C)[C@@H](CCCCN)C(=O)N[C@@H](CCCN=C(N)N)C(=O)N[C@H](C=O)CCCN=C(N)N (Bz-[Nle][NMeK]RR-aldehyde), CCCC[C@@H](NC(=O)c1ccccc1)C(=O)N[C@@H](CCCCN)C(=O)N[C@@H](CCCN=C(N)N)C(=O)N[C@H](C=O)CCCN=C(N)N (Bz-[dNle]KRR-aldehyde) is 28-fold lower in IC50: 73.6 µM for the first, 2.6 µM for the second. The second is the more potent here.
